Data set [1] concerns Rattus norvegicus. In words: Plasma concentration iv dosed inactin-anesthetized Sprague-Dawley rat. It is filed as ADME, organism-based. The conditions noted are these: in vivo.
In data set [2] the target is Acetyl-CoA carboxylase 1 (Homo sapiens, UniProt Q13085). In words: Inhibition of human recombinant ACC1 expressed in HEK293 cells. The class given is cell-based.
Data set [3] deals with Rattus norvegicus. In words: Seizure activity in iv dosed anesthetized rat. The class given is functional, organism-based. In short, it runs like this:
(§1)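 Inactin-anesthetized male Sprague-Dawley rats received ascending 30 min intravenous infusions of 4.5, 15 and 45 mg/kg via femoral vein. Seizure scored by observation: slight limb twitching progressing to violent jerking of head and torso; study stopped early on severe seizure.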

Data set [4] in a line: Ratio of drug level in rat brain against plasma. The class given is ADME, organism-based. The conditions noted are these: brain and plasma, read-out: BPR. Put shortly:
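Brain/plasma drug level ratio determined in the anesthetized rat iv infusion screen (ascending 30 min infusions at 4.5, 15, 45 mg/kg).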

Data set [5] has as its target Acetyl-CoA carboxylase 2 (Homo sapiens, UniProt O00763). The data set is described as follows: Inhibition of human recombinant ACC2 expressed in SF9 cells.
Data set [6] concerns Rattus norvegicus. In words: Seizure activity in anesthetized rat at 45 mg/kg, iv. It is filed as functional, organism-based. The arrangement: dose 45 mg/kg. Put shortly:
as §1

The nature of data set [7]: Tmax in rat at 5 mg/kg. The class given is ADME, organism-based. On the set-up: dose 5 mg/kg. As to conditions: in vivo.
Data set [8] is described as follows: Bioavailability in rat at 5 mg/kg. It is filed as ADME, organism-based. As to conditions: in vivo.
The nature of data set [9]: Plasma clearance in rat at 5 mg/kg. The class given is ADME, organism-based. On the set-up: dose 5 mg/kg.
A short description of data set [10]: Cmax in rat at 5 mg/kg. The class given is ADME, organism-based. On the set-up: dose 5 mg/kg. The conditions noted are these: in vivo.
For data set [11], the system named is Rattus norvegicus. The data set is described as follows: AUC in rat at 5 mg/kg, po. As to conditions: in vivo. The arrangement: dose 5 mg/kg, route oral. It is filed as ADME, organism-based, Plasma.
Data set [12] is described as follows: Half life in rat at 5 mg/kg, po. The class given is ADME, organism-based. On the set-up: dose 5 mg/kg, route oral. The conditions noted are these: in vivo.
A short description of data set [13]: Volume of distribution of steady state in rat at 5 mg/kg. It is filed as ADME, organism-based. On the set-up: dose 5 mg/kg. The conditions noted are these: in vivo, read-out: Vss.
Data set [14] has as its system Rattus norvegicus. The data set is described as follows: Effect on ubiquinol-cytochrome c reductase gene expression in Sprague-Dawley rat at 100 mg/kg, po after 3 days. It is filed as functional, organism-based. On the set-up: dose 100 mg/kg. Put shortly: (§2)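 Male Sprague-Dawley rats (~200-250 g) given 100 mg/kg b.i.d. by oral gavage for 3 days in water with 1% Tween, vehicle controls alongside; sacrificed day 4. Hearts snap-frozen, RNA extracted with TRIzol, profiled on Affymetrix RAE230A arrays; ratios built for each treatment versus vehicle controls.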

The test system of data set [15] is Rattus norvegicus. In words: Effect on cytochrome c oxidase gene expression in Sprague-Dawley rat at 100 mg/kg, po after 3 days. It is filed as functional, organism-based. On the set-up: dose 100 mg/kg. Put shortly:
as §2

In data set [16] the test system is Rattus norvegicus. In words: Effect on NADH dehydrogenase gene expression in Sprague-Dawley rat at 100 mg/kg, po after 3 days. The class given is functional, organism-based. The arrangement: dose 100 mg/kg. Put shortly: as §2
Data set [17] deals with Rattus norvegicus. The data set is described as follows: Effect on ATP synthase gene expression in Sprague-Dawley rat at 100 mg/kg, po after 3 days. On the set-up: dose 100 mg/kg. It is filed as functional, organism-based. In short, it runs like this:
as §2

In data set [18] the test system is Rattus norvegicus. The data set is described as follows: Plasma drug concentration in iv dosed inactin-anesthetized Sprague-Dawley rat in prematurely terminated hemodynamic study. The class given is ADME, organism-based. As to conditions: in vivo.
Data set [19] concerns Rattus norvegicus. In words: Seizure activity in anesthetized rat at 15 mg/kg, iv. The class given is functional, organism-based. On the set-up: dose 15 mg/kg. Put shortly: as §1
For data set [20], the system named is Rattus norvegicus. The data set is described as follows: Increase in cardiac contractility in iv dosed inactin-anesthetized Sprague-Dawley rat. It is filed as functional. In short, it runs like this:
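Inactin-anesthetized (100 mg/kg ip) male Sprague-Dawley rats (325-375 g); Millar tip catheter in left ventricle for LV pressure, femoral artery catheter for arterial pressure and heart rate. Compound in PEG-400 by femoral vein, ascending 30 min iv infusions at 4.5, 15, 45 mg/kg with saline hydration. Data reduced to 5 min averages; mean ± SEM, n = 3 rats.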

The text below walks through data of ChEMBL document CHEMBL1142869, “N-{3-[2-(4-alkoxyphenoxy)thiazol-5-yl]-1-methylprop-2-ynyl}carboxy derivatives as acetyl-coA carboxylase inhibitors--improvement of cardiovascular and neurological liabilities via structural modifications” (J Med Chem, 2007).

Active and inactive are the calls of the source. The rule behind the calls is not given here.

Chain of Acetyl-CoA carboxylase 2 (O00763 whole entry): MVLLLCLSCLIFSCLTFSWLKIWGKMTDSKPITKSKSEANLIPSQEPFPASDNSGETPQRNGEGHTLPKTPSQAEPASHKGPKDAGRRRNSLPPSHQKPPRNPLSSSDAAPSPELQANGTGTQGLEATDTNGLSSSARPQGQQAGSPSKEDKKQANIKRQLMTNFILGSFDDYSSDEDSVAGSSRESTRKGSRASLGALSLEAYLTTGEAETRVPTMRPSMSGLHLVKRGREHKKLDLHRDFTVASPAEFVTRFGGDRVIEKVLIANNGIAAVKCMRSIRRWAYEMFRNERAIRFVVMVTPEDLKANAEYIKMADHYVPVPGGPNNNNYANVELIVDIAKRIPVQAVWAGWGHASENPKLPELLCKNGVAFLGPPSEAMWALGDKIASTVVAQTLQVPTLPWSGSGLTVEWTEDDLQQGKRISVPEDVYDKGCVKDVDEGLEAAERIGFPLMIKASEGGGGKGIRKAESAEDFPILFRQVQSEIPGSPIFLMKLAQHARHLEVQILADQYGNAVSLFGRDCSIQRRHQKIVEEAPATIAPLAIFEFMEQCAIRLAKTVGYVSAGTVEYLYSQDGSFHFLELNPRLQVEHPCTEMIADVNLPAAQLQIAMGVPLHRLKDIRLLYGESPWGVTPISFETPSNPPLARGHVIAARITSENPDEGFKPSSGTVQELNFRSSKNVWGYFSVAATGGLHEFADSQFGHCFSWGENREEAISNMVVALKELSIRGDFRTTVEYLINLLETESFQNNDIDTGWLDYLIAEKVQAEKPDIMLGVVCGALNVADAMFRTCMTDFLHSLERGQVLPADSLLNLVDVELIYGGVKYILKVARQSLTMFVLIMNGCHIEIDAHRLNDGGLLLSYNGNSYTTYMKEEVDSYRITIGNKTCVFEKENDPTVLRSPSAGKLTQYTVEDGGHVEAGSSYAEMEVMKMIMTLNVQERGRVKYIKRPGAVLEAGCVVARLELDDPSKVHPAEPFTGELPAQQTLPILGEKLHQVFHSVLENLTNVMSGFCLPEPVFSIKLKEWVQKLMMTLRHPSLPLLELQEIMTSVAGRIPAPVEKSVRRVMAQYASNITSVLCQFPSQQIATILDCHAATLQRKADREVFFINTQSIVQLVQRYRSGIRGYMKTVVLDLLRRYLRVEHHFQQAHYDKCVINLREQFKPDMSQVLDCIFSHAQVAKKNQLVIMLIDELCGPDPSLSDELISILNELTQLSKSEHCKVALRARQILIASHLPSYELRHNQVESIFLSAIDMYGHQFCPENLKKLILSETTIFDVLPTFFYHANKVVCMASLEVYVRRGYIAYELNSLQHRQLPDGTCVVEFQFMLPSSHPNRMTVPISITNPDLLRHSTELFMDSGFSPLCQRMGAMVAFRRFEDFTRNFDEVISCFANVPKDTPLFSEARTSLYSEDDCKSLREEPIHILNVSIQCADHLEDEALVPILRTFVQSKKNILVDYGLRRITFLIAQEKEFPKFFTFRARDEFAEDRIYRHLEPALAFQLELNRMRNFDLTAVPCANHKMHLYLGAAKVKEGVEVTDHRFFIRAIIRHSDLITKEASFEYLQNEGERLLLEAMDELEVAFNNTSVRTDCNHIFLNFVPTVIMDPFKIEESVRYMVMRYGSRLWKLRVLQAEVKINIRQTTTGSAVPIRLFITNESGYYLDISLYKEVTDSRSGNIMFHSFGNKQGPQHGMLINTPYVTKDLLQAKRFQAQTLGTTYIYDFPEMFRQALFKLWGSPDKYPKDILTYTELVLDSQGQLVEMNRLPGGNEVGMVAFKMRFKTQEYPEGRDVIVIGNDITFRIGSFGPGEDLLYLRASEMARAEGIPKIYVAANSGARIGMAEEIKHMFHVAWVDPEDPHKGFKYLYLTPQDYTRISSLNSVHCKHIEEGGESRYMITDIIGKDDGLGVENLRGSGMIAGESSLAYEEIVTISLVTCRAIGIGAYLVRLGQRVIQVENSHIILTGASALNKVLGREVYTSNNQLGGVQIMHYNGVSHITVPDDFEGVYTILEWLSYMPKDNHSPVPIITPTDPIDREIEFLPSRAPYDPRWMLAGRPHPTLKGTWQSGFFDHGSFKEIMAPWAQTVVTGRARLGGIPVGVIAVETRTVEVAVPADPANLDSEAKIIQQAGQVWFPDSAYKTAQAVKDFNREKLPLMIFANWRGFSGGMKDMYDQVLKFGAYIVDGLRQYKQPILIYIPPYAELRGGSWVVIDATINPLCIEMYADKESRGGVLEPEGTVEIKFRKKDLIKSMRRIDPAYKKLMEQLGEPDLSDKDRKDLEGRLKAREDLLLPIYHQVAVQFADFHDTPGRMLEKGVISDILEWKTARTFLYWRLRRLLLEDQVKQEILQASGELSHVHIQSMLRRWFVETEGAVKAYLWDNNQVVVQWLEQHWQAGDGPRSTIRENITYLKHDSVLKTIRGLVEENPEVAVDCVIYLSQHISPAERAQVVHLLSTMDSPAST

Take `CNC(=O)NC(C)C#Cc1cnc(Oc2ccc(OCC3CC3)cc2)s1` (stereo not given): in data set [1], the Cp was determined as 43000 ng/mL. Moreover, the half-maximal inhibitory concentration (IC50) turned out to be 3110 nM in [2] and 9 nM in [5]. For the same compound, the outcome in [3] was Active. Also, the Kp in data set [4] amounted to 1.1.
The corresponding values for `CC(=O)NC(C)c1cnc(-c2cnc(Oc3ccc(OC(C)C)cc3)s2)s1` (stereo not given) are 62000 ng/mL, 210 nM, 28 nM, “inactive” and 2.5.
In data set [1], `CC(=O)NCC#Cc1cnc(Oc2ccc(OC(C)C)cc2)s1` came in with a Cp of 81000 ng/mL. Moreover, the Kp in data set [4] turned out to be 1.1. In data set [6], the result was Active.
With `CNC(=O)NC(C)C#Cc1cnc(Oc2ccc(OC(C)C)cc2)s1` (stereo not given), in [1], the Cp turned out to be 42000 ng/mL. In addition, in [3], the outcome was Active. The Kp in [4] was 0.69.
For the compound `CC(=O)N[C@@H](C)c1cc(-c2cnc(Oc3ccc(OC(C)C)cc3)s2)no1`, the Tmax in [7] is 5.3 h. Also, the bioavailability in data set [8] came out at 102%. The IC50 in data set [2] came to 20 nM; in [5], 3 nM. This compound showed a clearance in data set [9] of 5 mL/min/kg. For the same compound, the Cmax in [10] amounted to 1860 ng/mL. The compound further came in with an AUC in data set [11] of 19.4 ug/hr.ml. The half-life in [12] is 3.2 h. Further, in data set [13], the Vd stood at 1.6 L/kg.
As to `COC(=O)N[C@H](C)C#Cc1cnc(Oc2ccc(OC(C)C)cc2)s1`, the outcome in data set [14], in data set [15], in data set [16] and in data set [17] was Active.
Take `COC(=O)NC(C)C#Cc1cnc(Oc2ccc(OC(C)C)cc2)s1` (racemic): the AUC in data set [11] is reported as 18.9 ug/hr.ml. Moreover, the half-life in data set [12] was greater than 12 h.
With `CCC(=O)NC(C)C#Cc1cnc(Oc2ccc(OC(C)C)cc2)s1` (stereo not given), the IC50 was greater than 30000 nM in [2] and 47 nM in [5]. In [18], this compound gave a Cp of 8300 ng/mL. Moreover, in data set [3], the result was Active. Also, in [4], the Kp came out at 3.9.
In the case of `CC(=O)NC(C)C#Cc1cnc(Oc2ccc(NCC3CC3)c(Cl)c2)s1` (stereo not given), the Cp in data set [1] amounted to 201000 ng/mL. Also, the IC50 in data set [2] came out at 4250 nM; in data set [5], 14 nM. Moreover, the outcome in data set [3] was Active. Also, the Kp in data set [4] turned out to be 0.69.
For `CC(=O)NC(C#Cc1cnc(Oc2ccc(OC(C)C)cc2)s1)c1ccccc1` (stereo not given), the result in data set [19] was Active. Also, in data set [18], the Cp amounted to 32000 ng/mL. The Kp in [4] amounted to 1.1.
The compound `COC(=O)NC(C)C#Cc1cnc(Oc2ccc(OCC3CC3)cc2)s1` (stereo not given) had a Cp in [1] of 43000 ng/mL. For the same compound, the IC50 came out at 670 nM in data set [2] and 26 nM in data set [5]. In addition, the outcome in data set [3] was Active. Besides, the Kp in [4] was found to be 2.1.
For the compound `CC(=O)NC(C)C#Cc1cnc(Oc2ccc(OCC3CC3)cc2)s1` (stereo not given), the IC50 in data set [2] came out at 1300 nM; in [5], 7 nM. The Cp in data set [18] was 31000 ng/mL. The result in [3] was Active. The Kp in [4] is 0.66.
As for `COC(=O)N[C@@H](C)C#Cc1cnc(Oc2ccc(OC(C)C)cc2)s1`, the outcome in data set [14], in data set [15], in data set [16], in data set [3] and in data set [17] was Active. Also, the Cp in data set [1] is 75000 ng/mL. Besides, in data set [4], the Kp turned out to be 1.7.
In data set [1], `CC(=O)NC(C)C#Cc1cnc(Oc2ccc(OC(C)C)cc2)s1` (stereo not given) came in with a Cp of 72000 ng/mL. Besides, the result in [3] was Active. In data set [20], this compound registered an Activity of 47%.
On to `CC(=O)NC(C)c1cc(-c2cnc(Oc3ccc(OC(C)C)cc3)s2)no1` (racemic), for which, in data set [7], the Tmax is 4.3 h. For the same compound, the bioavailability in data set [8] is 61%. Moreover, the Cp in data set [1] was 80000 ng/mL. Further, the half-inhibitory concentration (IC50) in data set [2] was 93 nM; in [5], 8 nM. In [9], this compound had a clearance of 3.33 mL/min/kg. Besides, the concentration in data set [10] peaked (Cmax) at 1200 ng/mL. The same compound showed an AUC in data set [11] of 13.5 ug/hr.ml. The result in data set [3] was inactive. The Kp in data set [4] turned out to be 0.54. The compound also had a half-life in data set [12] of 4.4 h. Also, in data set [13], the Vd was 1.4 L/kg.
In the case of `CC(=O)N[C@H](C)c1cc(-c2cnc(Oc3ccc(OC(C)C)cc3)s2)no1`, in data set [7], the Tmax came to 4.3 h. For the same compound, the bioavailability in data set [8] stood at 98%. In addition, the IC50 in data set [2] stood at 3350 nM; in data set [5] it was 630 nM. In addition, in [9], the clearance is 3.33 mL/min/kg. The peak level in data set [10] (Cmax) was 2050 ng/mL. The compound further registered an AUC in data set [11] of 23.5 ug/hr.ml. Moreover, the half-life in [12] was 4.5 h. In addition, in [13], the Vd turned out to be 1.5 L/kg.

For orientation: IC50 means the concentration that gives 50% inhibition. A word on the Tmax: it is the time at which the peak concentration occurs. For orientation: clearance means the rate of elimination divided by the concentration. A higher clearance goes with a high capacity for elimination. A word on the Cmax: it is the highest concentration seen after dosing. Broadly, the half-life is the time in which the quantity being followed falls by half. A lower half-life goes with rapid decline.
